Results from different studies.
Protocols differ between the studies behind these lines.
Target: Mitogen-activated protein kinase kinase kinase kinase 5 (MAP4K5, Homo sapiens, UniProt Q9Y4K4)

CC1CCCN1c1nccc(-c2cnn3ncccc23)n1 (stereo not drawn)
remaining binding (binding; 1 µM): 100%

O=c1nc(-c2ccccn2)sc2ccccc12
remaining binding (binding, competition with immobilised ligand; 1 µM): 100%

Cc1cnn2ncc(-c3ccnc(N(C)C)n3)c2c1
remaining binding (binding; 1 µM): 67%

C=CC(=O)N1CCC(C(=O)NCC(=O)N2CCN(c3nc(-c4cnc(N)nc4C(F)F)nc(N4CCOCC4)n3)CC2)CC1
remaining binding (binding, competition with immobilised ligand; 1 µM): 95%

CNC(=O)c1ccc(Nc2ncc(C(F)(F)F)c(NCc3nccnc3N(C)S(C)(=O)=O)n2)cc1
remaining binding (cell-free assay, competition with immobilised ligand; 0.1 µM): 100%

Cc1cnc(Nc2ccc(C(=O)N3CCC(N4CCCC4)CC3)cc2)nc1-c1cc2ccccc2s1
remaining binding (binding, competition with immobilised ligand; 1 µM): 51%

COc1cnc(Nc2cccc(S(N)(=O)=O)c2)nc1N1CCN(c2ccccc2)C(=O)C1
remaining binding (binding, competition with immobilised ligand; 1 µM): 100%

N[C@@H]1CCN(c2nccc(-c3cnn4ncccc34)n2)C1
remaining binding (binding; 1 µM): 100%

O=C(NCC1CCOCC1)c1n[nH]cc1NC(=O)c1c(F)cccc1F
remaining binding (binding, competition with immobilised ligand; 1 µM): 89%

CN(c1ccnc(CNc2nc(Nc3ccc4c(c3)CC(=O)N4)ncc2C(F)(F)F)n1)S(C)(=O)=O
remaining binding (cell-free assay, competition with immobilised ligand; 1 µM): 72%

CN(CCCC(F)(F)F)c1nccc(-c2cnn3ncccc23)n1
remaining binding (binding; 1 µM): 100%

C[C@@H](c1ccc(-n2cnc3c(N)ncnc32)cc1)N1CCc2nn(C)c(Cc3ccccc3)c2C1=O
remaining binding (binding, competition with immobilised ligand; 0.1 µM): 87%

O=C(c1ccc(Nc2nccc(-c3cc4ccccc4s3)n2)cc1)N1CCC(N2CCCC2)CC1
remaining binding (binding, competition with immobilised ligand; 1 µM): 100%

C[C@@H]1CCN(c2nccc(-c3cnn4ncccc34)n2)C1
remaining binding (binding; 1 µM): 93%

Nc1c(C(=O)NCc2ccc(C(=O)NCCCC3CCCCC3)cc2)cnn1-c1ccccc1
remaining binding (cell-free assay, competition with immobilised ligand; 0.1 µM): 100%

F[C@@H]1CCN(c2nccc(-c3cnn4ncccc34)n2)C1
remaining binding (binding; 1 µM): 79%

O=C(N1CCS(=O)(=O)CC1)N1C[C@H](c2ccc(OC(F)(F)F)cc2)C[C@H](c2nc(C3CC3)no2)C1
remaining binding (cell-free assay, competition with immobilised ligand; 1 µM): 100%

CCN1CCN(Cc2ccc(C(=O)Nc3ccc(C)c(Oc4ccc5c(c4)CC(=O)N5)c3)cc2C(F)(F)F)CC1
remaining binding (binding, competition with immobilised ligand; 1 µM): 100%

O=C(NCCCN1CCOCC1)c1ccc(Nc2nccc(-c3cc4ccccc4s3)n2)cc1
remaining binding (binding, competition with immobilised ligand; 1 µM): 82%

O=C(O)[C@@H]1[C@@H](Cn2nnc3ccccc3c2=O)CC[C@H]1C(=O)c1ccc(OCCC2CCOCC2)cc1
remaining binding (cell-free assay, competition with immobilised ligand; 1 µM): 100%

Nc1ncc2c(n1)-c1c([nH]c3ccc(C#CC4CC4)cc13)CCCC2
remaining binding (binding, competition with immobilised ligand; 1 µM): 82%
